In paper PMC12783166 (Clinical Pharmacokinetics, 2025):

Key:
Assay type in all cases: in vivo, human
[1] = Phase 1 population PK model; conditions: Phase 1 Model
[2] = Phase 2 population PK model; conditions: Phase 2 Model
[3] = Individual predicted steady-state exposures
Procedure, shortened: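 Steady-state AUC24, Ctrough, Cmax and Cavg were derived from each individual's Bayesian post hoc estimates from the final three-compartment population PK model, with sequential zero-/first-order lagged absorption. Values are summarised per […] as mean (SD) and median (5th–95th percentile).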

SMILES: C[C@@H]1[C@H](c2c(F)ccc(F)c2F)C[C@H](NC(=O)c2cnc3c(c2)C[C@@]2(C3)C(=O)Nc3ncccc32)C(=O)N1CC(F)(F)F [atogepant, Atogepant]
- Famotidine pre-treatment on Frel ([1]; fractional covariate effect): −0.15
- Famotidine pre-treatment on ka ([1]; fractional covariate effect): −0.51
- Formulation 2 tablet effect on ka ([1]; fractional covariate effect): −0.44
- Formulation 2 tablet on Frel ([1]; fractional covariate effect): −0.17
- Formulation 4 tablet effect on ka ([1]; fractional covariate effect): −0.42
- Oral solution on Frel ([1]; fractional covariate effect): −0.67
- Absorption rate constant [ka (/h)] ([1]; healthy participants): 2.44 h⁻¹
- Apparent clearance healthy participants [CL/F (L/h)] ([1]; healthy participants): 19.82 L/h
- Lag time [ALAG (h)] ([1]; healthy participants): 0.30 h
- Exponential dose effect on ka ([1]; power exponent): −0.41
- σprop ([1]; proportional residual error): 0.12
- ω^2CL/F ([1]; variance of IIV): 0.151
- ω^2Q/F ([1]; variance of IIV): 0.197
- ω^2V1/F ([1]; variance of IIV): 0.136
- ω^2V2/F ([1]; variance of IIV): 0.422
- ω^2ka ([1]; variance of IIV): 0.537
- Blood-plasma ratio [2]: 0.567
- Lag time [ALAG (h)] [2]: 0.298 h
- Effect of solution on ALAG ([2]; fractional covariate effect): −0.191
- Effect of solution on Frel ([2]; fractional covariate effect): −0.547
- Apparent clearance healthy participants [CL/F (L/h)] ([2]; healthy participants): 18.2 L/h
- Absorption rate constant [ka (/h)] ([2]; healthy participants and EM patients): 1.31 h⁻¹
- Apparent clearance patients [CL/F (L/h)] ([2]; patients): 18.2 L/h
- Exponential effect of dose on Frel ([2]; power exponent): 0.163
- Exponential effect of dose on ka ([2]; power exponent): −0.252
- σprop ([2]; proportional residual error): 0.339
- σprop (study CGP-MD-01) ([2]; proportional residual error): 0.572
- σprop (study CGP-PK-02) ([2]; proportional residual error): 0.252
- ω^2CL/F ([2]; variance of IIV): 0.0724
- ω^2Q/F ([2]; variance of IIV): 0.550
- ω^2ka ([2]; variance of IIV): 0.683
- ω^2IOVFrel ([2]; variance of IOV): 0.228
- Cavg, Mean (SD) ([3]; ADVANCE EM, 10 mg QD): 21.9 (14) ng/mL
- Cavg, Median (5th to 95th percentile) ([3]; ADVANCE EM, 10 mg QD): 19.3 (5.35–163) ng/mL
- Ctrough, Mean (SD) ([3]; ADVANCE EM, 10 mg QD): 3.24 (3.1) ng/mL
- Ctrough, Median (5th to 95th percentile) ([3]; ADVANCE EM, 10 mg QD): 2.62 (0.576–35.2) ng/mL
- Time above ½EC90 (4.2 ng/mL or 7 nM), Mean (SD) ([3]; ADVANCE EM, 10 mg QD): 18.1 (3.8) hr
- Time above ½EC90 (4.2 ng/mL or 7 nM), Median (5th to 95th percentile) ([3]; ADVANCE EM, 10 mg QD): 18.0 (8.00–24.0) hr
- Cavg, Mean (SD) ([3]; ADVANCE EM, 30 mg QD): 76.1 (54) ng/mL
- Cavg, Median (5th to 95th percentile) ([3]; ADVANCE EM, 30 mg QD): 65.1 (19.0–466) ng/mL
- Ctrough, Mean (SD) ([3]; ADVANCE EM, 30 mg QD): 12.0 (16) ng/mL
- Ctrough, Median (5th to 95th percentile) ([3]; ADVANCE EM, 30 mg QD): 8.85 (2.02–202) ng/mL
- Time above ½EC90 (4.2 ng/mL or 7 nM), Mean (SD) ([3]; ADVANCE EM, 30 mg QD): 23.7 (1.2) hr
- Time above ½EC90 (4.2 ng/mL or 7 nM), Median (5th to 95th percentile) ([3]; ADVANCE EM, 30 mg QD): 24.0 (16.0–24.0) hr
- Cavg, Mean (SD) ([3]; ADVANCE EM, 60 mg QD): 156 (94) ng/mL
- Cavg, Median (5th to 95th percentile) ([3]; ADVANCE EM, 60 mg QD): 134 (33.9–874) ng/mL
- Ctrough, Mean (SD) ([3]; ADVANCE EM, 60 mg QD): 23.8 (30) ng/mL
- Ctrough, Median (5th to 95th percentile) ([3]; ADVANCE EM, 60 mg QD): 18.4 (3.63–373) ng/mL
- Time above ½EC90 (4.2 ng/mL or 7 nM), Mean (SD) ([3]; ADVANCE EM, 60 mg QD): 24.0 (0.22) hr
- Time above ½EC90 (4.2 ng/mL or 7 nM), Median (5th to 95th percentile) ([3]; ADVANCE EM, 60 mg QD): 24.0 (21.5–24.0) hr
- Cavg, Mean (SD) ([3]; CGP-MD-01 EM, 10 mg QD): 19.2 (6.7) ng/mL
- Cavg, Median (5th to 95th percentile) ([3]; CGP-MD-01 EM, 10 mg QD): 19.3 (7.01–52.2) ng/mL
- Ctrough, Mean (SD) ([3]; CGP-MD-01 EM, 10 mg QD): 2.80 (1.4) ng/mL
- Ctrough, Median (5th to 95th percentile) ([3]; CGP-MD-01 EM, 10 mg QD): 2.58 (0.738–9.95) ng/mL
- Time above ½EC90 (4.2 ng/mL or 7 nM), Mean (SD) ([3]; CGP-MD-01 EM, 10 mg QD): 17.8 (3.5) hr
- Time above ½EC90 (4.2 ng/mL or 7 nM), Median (5th to 95th percentile) ([3]; CGP-MD-01 EM, 10 mg QD): 18.0 (9.00–24.0) hr
- Cavg, Mean (SD) ([3]; CGP-MD-01 EM, 30 mg BID): 162 (85) ng/mL
- Cavg, Median (5th to 95th percentile) ([3]; CGP-MD-01 EM, 30 mg BID): 132 (50.6–476) ng/mL
- Ctrough, Mean (SD) ([3]; CGP-MD-01 EM, 30 mg BID): 60.7 (44) ng/mL
- Ctrough, Median (5th to 95th percentile) ([3]; CGP-MD-01 EM, 30 mg BID): 44.5 (13.3–277) ng/mL
- Time above ½EC90 (4.2 ng/mL or 7 nM), Mean (SD) ([3]; CGP-MD-01 EM, 30 mg BID): 12.0 (0.0) hr
- Time above ½EC90 (4.2 ng/mL or 7 nM), Median (5th to 95th percentile) ([3]; CGP-MD-01 EM, 30 mg BID): 12.0 (12.0–12.0) hr
- Cavg, Mean (SD) ([3]; CGP-MD-01 EM, 30 mg QD): 71.3 (36) ng/mL
- Cavg, Median (5th to 95th percentile) ([3]; CGP-MD-01 EM, 30 mg QD): 66.2 (30.6–310) ng/mL
- Ctrough, Mean (SD) ([3]; CGP-MD-01 EM, 30 mg QD): 11.2 (16) ng/mL
- Ctrough, Median (5th to 95th percentile) ([3]; CGP-MD-01 EM, 30 mg QD): 8.97 (3.68–203) ng/mL
- Time above ½EC90 (4.2 ng/mL or 7 nM), Mean (SD) ([3]; CGP-MD-01 EM, 30 mg QD): 24.0 (0.19) hr
- Time above ½EC90 (4.2 ng/mL or 7 nM), Median (5th to 95th percentile) ([3]; CGP-MD-01 EM, 30 mg QD): 24.0 (21.5–24.0) hr
- Cavg, Mean (SD) ([3]; CGP-MD-01 EM, 60 mg BID): 331 (200) ng/mL
- Ctrough, Mean (SD) ([3]; CGP-MD-01 EM, 60 mg BID): 133 (140) ng/mL
- Ctrough, Median (5th to 95th percentile) ([3]; CGP-MD-01 EM, 60 mg BID): 101 (26.1–972) ng/mL
- Time above ½EC90 (4.2 ng/mL or 7 nM), Mean (SD) ([3]; CGP-MD-01 EM, 60 mg BID): 12.0 (0.0) hr
- Time above ½EC90 (4.2 ng/mL or 7 nM), Median (5th to 95th percentile) ([3]; CGP-MD-01 EM, 60 mg BID): 12.0 (12.0–12.0) hr
- Cavg, Mean (SD) ([3]; CGP-MD-01 EM, 60 mg QD): 152 (93) ng/mL
- Cavg, Median (5th to 95th percentile) ([3]; CGP-MD-01 EM, 60 mg QD): 144 (39.5–992) ng/mL
